Measurements: paper PMC4766003 (Biomacromolecules, 2015)

Target: Concanavalin A (Con A) (Canavalia ensiformis, UniProt P02866)
Test: isothermal titration calorimetry, one-site model
Type: binding
Details: 100 mM acetate pH 4.6, 1 mM MnCl2, 1 mM CaCl2, 30 mM NaCl, 25 °C; dimeric Con A
Method in brief: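 Con A dialysed (10 kDa cutoff) into the assay buffer, with concentration from A280 (A1%,1cm = 12.4, monomer basis). Glycopolymer ligands were dialysed and quantified colorimetrically. Titrant in the same buffer was injected into Con A at 25 °C, stirred at 1000 rpm. Con A 0.42–0.06 mM; polymers 0.338–0.017 mM at 2 s intervals; monomers 7.55–8.03 mM at 4 s intervals. One-site fit floated ΔH, Ka and n.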

Chain of Concanavalin A (Con A) (P02866 30-148 limits assumed): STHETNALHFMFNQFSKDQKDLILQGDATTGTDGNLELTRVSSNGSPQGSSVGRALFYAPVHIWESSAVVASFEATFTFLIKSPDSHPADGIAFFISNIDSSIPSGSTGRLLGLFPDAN
Chain of Concanavalin A (Con A) (P02866 164-281 limits assumed): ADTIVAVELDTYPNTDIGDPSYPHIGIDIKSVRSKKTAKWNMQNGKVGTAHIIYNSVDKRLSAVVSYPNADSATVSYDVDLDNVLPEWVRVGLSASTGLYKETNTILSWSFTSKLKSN

With Man-Man [22b] the “Ka (M^-1 × 10^3)^c” value was 17.3 × 10^3.
In the case of Man-Glc [25b], the “Ka (M^-1 × 10^3)^c” value is reported as 8.56 × 10^3.
